E-sel inducer: induces E-selectin expression in human endothelial cells. P16581. AID 686992. actives 0.37% (n = 260,000). activation, % at 7.58 µM. HUVEC E-selectin immunofluorescence imaging; normalized: neutral wells 0, TNF-alpha wells 100;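 active = mean E-selectin-positive cell signal at least 10% of the positive control, reached in at least 60% of replicates, without over 20% cell loss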
Target sequence (P16581 whole entry, looked up): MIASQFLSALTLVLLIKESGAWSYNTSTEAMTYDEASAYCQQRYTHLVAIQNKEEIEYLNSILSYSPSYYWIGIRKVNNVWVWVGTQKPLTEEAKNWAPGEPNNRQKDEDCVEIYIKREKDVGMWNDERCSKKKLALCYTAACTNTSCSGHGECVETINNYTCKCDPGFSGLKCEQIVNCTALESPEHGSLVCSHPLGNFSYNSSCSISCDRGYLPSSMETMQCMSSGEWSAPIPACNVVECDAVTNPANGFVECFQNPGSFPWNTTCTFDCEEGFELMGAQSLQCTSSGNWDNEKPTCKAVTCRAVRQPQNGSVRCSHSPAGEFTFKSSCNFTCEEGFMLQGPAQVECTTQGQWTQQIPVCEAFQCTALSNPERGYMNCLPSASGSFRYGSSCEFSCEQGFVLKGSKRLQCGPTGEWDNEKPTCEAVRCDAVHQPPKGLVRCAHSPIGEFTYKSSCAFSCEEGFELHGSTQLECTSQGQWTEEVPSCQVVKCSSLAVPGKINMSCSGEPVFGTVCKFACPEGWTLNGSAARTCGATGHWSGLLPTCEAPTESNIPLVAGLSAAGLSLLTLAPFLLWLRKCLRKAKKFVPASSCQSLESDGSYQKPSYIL
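Assay system: HUVEC, human umbilical vein endothelial cells / Amount: 3,000 HUVEC/well / Controls: TNF-alpha positive control, DMSO neutral control / Compound dosing: single concentration / Medium: EGM-2 over gelatin coat / Evaluation: percent E-selectin-positive cells / Signal: immunofluorescence imaging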
Of the large screens only hits and unclear results are named; the others gave an inactive call. Many of the other results were omitted from the sample, so hits are more common in it than they were.

COc1ccc(NC(=O)N(C)C[C@@H]2Oc3ccc(N(C)C)cc3CC(=O)N([C@H](C)CO)C[C@@H]2C)cc1	none
C[C@H]1CN([C@@H](C)CO)C(=O)Cc2cc(NC(=O)Cc3cn(C)c4ccccc34)ccc2O[C@H]1CN(C)C(=O)Nc1ccc(C(F)(F)F)cc1	none
CCOC(=O)N1CCN(c2c(N3CCOCC3)c(=O)c2=O)CC1	E-sel inducer 203.5
Cc1ccc(S(=O)(=O)Nc2cccc3c2O[C@H](CN(C)C(=O)Nc2ccc4c(c2)OCO4)[C@H](C)CN([C@H](C)CO)C3=O)cc1	none
CO[C@H]1CN(C)C(=O)c2cc(NC(=O)Nc3cc(Cl)cc(Cl)c3)ccc2OC[C@H](C)NC[C@@H]1C	none
Cc1ccc(NC(=O)C2CSC3(C)CCC(=O)N23)cc1S(=O)(=O)N1CCOCC1 (configuration not stated)	none
C[C@H](CO)N1C[C@H](C)[C@H](CN(C)Cc2ccncc2)OCCCC[C@H](C)Oc2ccc(NC(=O)CCC(F)(F)F)cc2C1=O	none
CCOC(=O)Cn1cc(/C=C(/C#N)C(=O)NC(C)C)c2ccccc21	E-sel inducer 83
CCCCC1C(=O)N(c2ccccc2)N(c2ccc(O)cc2)C1=O (configuration not stated)	E-sel inducer 152
CO[C@@H]1CN(C)C(=O)c2ccc(NS(C)(=O)=O)cc2OC[C@@H](C)N(C(=O)C2CC2)C[C@H]1C	none
COc1ccc(NC(=O)c2cc(-c3cccs3)on2)cc1	none
Cc1ccc(/C(=N/Nc2ncnc3ccccc23)C(=O)O)cc1	E-sel inducer 51
C[C@H](CO)N1C[C@H](C)[C@H](CN(C)C(=O)Nc2ccc(C(F)(F)F)cc2)Oc2ccc(NC(=O)Cc3cn(C)c4ccccc34)cc2CC1=O	none
C[C@H](CO)N1C[C@H](C)[C@H](CN(C)Cc2ccc(Oc3ccccc3)cc2)Oc2ccc(NC(=O)c3ccncc3)cc2C1=O	none
CCC(=O)N1C[C@@H](C)[C@@H](OC)CN(C)C(=O)c2cc(NC(=O)Nc3ccccc3)ccc2OC[C@@H]1C	none
C[C@@H]1CN([C@H](C)CO)C(=O)c2cc(C#Cc3ccccc3F)cnc2O[C@@H]1CN(C)C(=O)Cc1ccccc1	none
Cc1cc(C)c(C)c(OCC(=O)O/N=C(\N)c2ccncc2)c1	none
C[C@@H]1CN([C@H](C)CO)C(=O)Cc2cc(NC(=O)Cn3cnnn3)ccc2O[C@@H]1CN(C)Cc1ccc(Oc2ccccc2)cc1	none
O=C(C[C@H]1CC[C@H](NC(=O)Nc2ccc(F)cc2)[C@H](CO)O1)NCc1ccccn1	none
CNC[C@@H]1Oc2ccc(NC(=O)Nc3ccc(OC)cc3)cc2C(=O)N([C@H](C)CO)C[C@H]1C	none
COc1cccc(N2CCN(CC(=O)Nc3ccccc3C(=O)NCc3ccccc3)CC2)c1	none
CCC(=O)N[C@@H]1C=C[C@H](CC(=O)NCc2ccccc2F)O[C@@H]1CO	none
O=C(CSc1nnc(-c2ccncc2)o1)c1cccc([N+](=O)[O-])c1	none
CO[C@H](CN(C)S(=O)(=O)c1cccc(Cl)c1)[C@H](C)CN([C@H](C)CO)S(=O)(=O)c1cccc(Cl)c1	none
CCCNC(=O)Nc1ccc2c(c1)OC[C@@H](C)N(Cc1cccnc1)C[C@H](C)[C@@H](OC)CN(C)C2=O	none
Cc1noc(C)c1NC(=O)N(C)C[C@H]1Oc2ncc(C#CC(C)C)cc2C(=O)N([C@@H](C)CO)C[C@H]1C	none
CCC(=O)N[C@H]1C=C[C@@H](CC(=O)NCc2ccccc2F)O[C@@H]1CO	none
C[C@H](CO)N1C[C@H](C)[C@H](CN(C)C(=O)Nc2ccc3c(c2)OCO3)OCCCC[C@H](C)Oc2ccc(NS(=O)(=O)c3ccccc3)cc2C1=O	none
C[C@@H]1CN([C@H](C)CO)C(=O)c2cccc(NS(=O)(=O)c3ccc(Cl)cc3)c2O[C@H]1CN(C)C(=O)Nc1ccc2c(c1)OCO2	none
C[C@H]1CN([C@@H](C)CO)C(=O)c2cc(NC(=O)Nc3ccc(C(F)(F)F)cc3)ccc2O[C@@H]1CN(C)Cc1ccccc1	none
COc1ccc(C=O)cc1COc1ccc([N+](=O)[O-])c(C)c1	E-sel inducer 368.5
C[C@@H]1CN([C@@H](C)CO)C(=O)Cc2cc(NC(=O)Nc3ccc(F)cc3)ccc2O[C@@H]1CN(C)Cc1ccncc1	E-sel inducer 127.5
CCc1cc2c(=O)[nH]c(-c3ccncc3)nc2s1	none
CN(C)C(=O)c1cn(-c2ccc(Cl)cc2)c(=O)c2ccccc12	none
C[C@H](CO)N1C[C@H](C)[C@H](CN(C)C(=O)Nc2ccc(C(F)(F)F)cc2)Oc2ccc(NC(=O)c3ccncc3)cc2CC1=O	none
C[C@H]1CN([C@@H](C)CO)C(=O)c2cc(C3=CCCCC3)cnc2O[C@H]1CN(C)C(=O)Nc1ccccc1	none
COc1ccc(/C=C/C(=O)O)cc1COc1cccc(C)c1	none
C[C@@H]1CN([C@H](C)CO)C(=O)c2cc(NC(=O)c3ccncc3)ccc2O[C@@H](C)CCCCO[C@H]1CN(C)C(=O)c1ccccc1	none
Cn1cc(S(=O)(=O)N2CCC(C(N)=O)CC2)c(=O)n(C)c1=O	none
C[C@H](CO)N1C[C@H](C)[C@@H](CN(C)Cc2ccncc2)Oc2ccc(NC(=O)Nc3ccccc3)cc2CC1=O	none
C[C@H](CO)N1C[C@H](C)[C@@H](CN(C)C(=O)Nc2ccc(C(F)(F)F)cc2)Oc2c(NC(=O)Nc3ccc4c(c3)OCO4)cccc2C1=O	none
C[C@@H]1CN([C@@H](C)CO)C(=O)Cc2cc(NC(=O)Cc3ccccc3)ccc2O[C@@H]1CN(C)C(=O)Nc1ccccc1	none
CC(C)NC(=O)N(C)C[C@@H]1Oc2ccc(NS(=O)(=O)c3ccccc3)cc2CC(=O)N([C@@H](C)CO)C[C@H]1C	none
O=C(Nc1cccc(Cl)c1)NC1CC2CCC1C2 (configuration not stated)	none
O=C(c1ccccc1)c1c2c(cc3sc4ccccc4[n+]13)-c1cccc3cccc-2c13	E-sel inducer 179
Cc1ccc(-n2c(-c3cccs3)nc3nc4ccccc4nc32)cc1	none
CCOc1ccc(NC(=O)CNC(=O)c2cccs2)cc1	none
CO[C@H](CN(C)C(=O)Nc1ccc(F)cc1)[C@@H](C)CN(Cc1ccccc1Cl)[C@@H](C)CO	none
COc1ccc(-c2ccc3n(c2=O)C[C@@H]2[C@@H](CO)[C@H](C(=O)N(C)C)N(CC4CCOCC4)[C@H]32)cc1	none
C[C@H]1CN([C@@H](C)CO)C(=O)c2cccc(NC(=O)C3CC3)c2O[C@H]1CN(C)Cc1ccccc1	E-sel inducer 27.3
O=C(CSc1ncn[nH]1)c1cccc([N+](=O)[O-])c1	E-sel inducer 38
COc1ccc(CN2C[C@H](O)COC[C@@H]3O[C@@H](CC(=O)NCCN4CCCC4)CC[C@H]32)cc1	none
Cc1ccccc1C1c2[nH]c3ccccc3c2C[C@H]2C(=O)N(C3CC3)CC(=O)N12 (some centres not stated)	E-sel inducer 55
C[C@@H]1CN([C@@H](C)CO)C(=O)Cc2cc(NC(=O)Cn3cnnn3)ccc2O[C@H]1CN(C)Cc1ccc(Oc2ccccc2)cc1	E-sel inducer 283
Cc1ccc(S(=O)(=O)Nc2cccc3c2O[C@H](CN(C)C(=O)Nc2c(C)noc2C)[C@@H](C)CN([C@H](C)CO)C3=O)cc1	none
CC(C)CCNC(=O)[C@H](Cc1ccccc1)N1Cc2ccccc2C1=O	E-sel inducer 76
C[C@H](CO)N1C[C@H](C)[C@H](CN(C)Cc2ccccc2)Oc2c(NC(=O)C3CCCCC3)cccc2C1=O	none

Compound activity as filed in PubChem.
